Values after ≈ are worked out from the molar mass of the structure shown.
Columns and labels:
Candida albicans [1] = assay: Growth inhibition of Candida albicans ATCC 90028 at 0.0313 ug/ml incubated for 18 hrs at 35 degC by broth microdilution method relative to control; format: functional; details: ATCC 90028, 18 h, read-out: GI
Candida albicans [2] = assay: Growth inhibition of Candida albicans ATCC 90028 at 0.0625 ug/ml incubated for 18 hrs at 35 degC by broth microdilution method relative to control; format: functional; details: ATCC 90028, 18 h, read-out: GI
CCRF-CEM [3] = assay: Antiproliferative activity against human CCRF-CEM cells assessed as cell viability at 100 uM after 72 hrs by MTT assay; format: functional; details: read-out: Activity
Outline: (§1)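 MTT viability assay in CCRF-CEM and MCF-7 cells after 72 h exposure at 25, 50, 100 and 200 µM. Results are relative to control cells without inhibitor in 0.5% DMSO. Done in triplicate; values are means ± SD of three independent experiments.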

MCF7 [4] = assay: Antiproliferative activity against human MCF7 cells assessed as cell viability at 100 uM after 72 hrs by MTT assay; format: functional; details: MCF7, 72 h, read-out: Activity; outline: as §1
Candida albicans [5] = assay: Growth inhibition of Candida albicans ATCC 90028 at 0.25 ug/ml incubated for 4 hrs at 35 degC by broth microdilution method relative to control; format: functional; details: ATCC 90028, 4 h, read-out: GI
Candida albicans [6] = assay: Growth inhibition of Candida albicans ATCC 90028 at 2 ug/ml incubated for 18 hrs at 35 degC by broth microdilution method relative to control; format: functional; details: ATCC 90028, 18 h, read-out: GI
Candida albicans [7] = assay: Growth inhibition of Candida albicans ATCC 90028 at 1 ug/ml incubated for 18 hrs at 35 degC by broth microdilution method relative to control; format: functional; details: ATCC 90028, 18 h, read-out: GI
Candida albicans [8] = assay: Growth inhibition of Candida albicans ATCC 90028 at 16 ug/ml incubated for 18 hrs at 35 degC by broth microdilution method relative to control; format: functional; details: ATCC 90028, 18 h, read-out: GI
Candida albicans [9] = assay: Growth inhibition of Candida albicans ATCC 90028 at 0.5 ug/ml incubated for 18 hrs at 35 degC by broth microdilution method relative to control; format: functional; details: ATCC 90028, 18 h, read-out: GI
Candida albicans [10] = assay: Growth inhibition of Candida albicans ATCC 90028 at 0.25 ug/ml incubated for 18 hrs at 35 degC by broth microdilution method relative to control; format: functional; details: ATCC 90028, 18 h, read-out: GI
MCF7 [11] = assay: Antiproliferative activity against human MCF7 cells assessed as cell viability at 25 uM after 72 hrs by MTT assay; format: functional; details: MCF7, 72 h, read-out: Activity; outline: as §1
Candida albicans [12] = assay: Growth inhibition of Candida albicans ATCC 90028 at 16 ug/ml incubated for 48 hrs at 35 degC by broth microdilution method relative to control; format: functional; details: ATCC 90028, 48 h, read-out: GI
Candida albicans [13] = assay: Growth inhibition of Candida albicans ATCC 90028 at 2 ug/ml incubated for 4 hrs at 35 degC by broth microdilution method relative to control; format: functional; details: ATCC 90028, 4 h, read-out: GI
Vero [14] = assay: Cytotoxicity in African green monkey Vero cells up to 64 ug/ml incubated for 3 to 18 hrs by XTT assay; format: cell-based; details: chlorocebus sabaeus
Vero [15] = assay: Cytotoxicity in African green monkey Vero cells incubated for 18 hrs by XTT assay; format: cell-based; details: Chlorocebus sabaeus
CCRF-CEM [16] = assay: Antiproliferative activity against human CCRF-CEM cells assessed as cell viability at 200 uM after 72 hrs by MTT assay; format: functional; details: read-out: Activity; outline: as §1
Candida albicans [17] = assay: Growth inhibition of Candida albicans ATCC 90028 at 0.0625 ug/ml incubated for 4 hrs at 35 degC by broth microdilution method relative to control; format: functional; details: ATCC 90028, 4 h, read-out: GI
CCRF-CEM [18] = assay: Antiproliferative activity against human CCRF-CEM cells assessed as cell viability at 50 uM after 72 hrs by MTT assay; format: functional; details: read-out: Activity; outline: as §1
Candida albicans [19] = assay: Fungicidal activity against Candida albicans ATCC 90028 assessed as log reduction in cell viability at 16 ug/ml after 48 hrs at 35 degC; format: functional
Outline: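 MFC assay on C. albicans ATCC 90028 following M27-A3, at the molar equivalent of 16 µg/mL. CFU of treated cells were compared with CFU of the untreated inoculum. Activity is given as lg R = lg CFU/mL control − lg CFU/mL treated, and lg R ≥3 was defined as fungicidal. Values are means of two independent experiments.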

MCF7 [20] = assay: Antiproliferative activity against human MCF7 cells assessed as cell viability at 50 uM after 72 hrs by MTT assay; format: functional; details: MCF7, 72 h, read-out: Activity; outline: as §1
Candida albicans [21] = assay: Growth inhibition of Candida albicans ATCC 90028 at 0.125 ug/ml incubated for 4 hrs at 35 degC by broth microdilution method relative to control; format: functional; details: ATCC 90028, 4 h, read-out: GI
Candida albicans [22] = assay: Growth inhibition of Candida albicans ATCC 90028 at 8 ug/ml incubated for 48 hrs at 35 degC by broth microdilution method relative to control; format: functional; details: ATCC 90028, 48 h, read-out: GI
Candida albicans [23] = assay: Growth inhibition of Candida albicans ATCC 90028 at 0.125 ug/ml incubated for 18 hrs at 35 degC by broth microdilution method relative to control; format: functional; details: ATCC 90028, 18 h, read-out: GI
Candida albicans [24] = assay: Growth inhibition of Candida albicans ATCC 90028 at 4 ug/ml incubated for 18 hrs at 35 degC by broth microdilution method relative to control; format: functional; details: ATCC 90028, 18 h, read-out: GI
Candida albicans [25] = assay: Growth inhibition of Candida albicans ATCC 90028 at 0.5 ug/ml incubated for 4 hrs at 35 degC by broth microdilution method relative to control; format: functional; details: ATCC 90028, 4 h, read-out: GI
Candida albicans [26] = assay: Growth inhibition of Candida albicans ATCC 90028 at 8 ug/ml incubated for 18 hrs at 35 degC by broth microdilution method relative to control; format: functional; details: ATCC 90028, 18 h, read-out: GI
MCF7 [27] = assay: Antiproliferative activity against human MCF7 cells assessed as cell viability at 200 uM after 72 hrs by MTT assay; format: functional; details: MCF7, 72 h, read-out: Activity; outline: as §1
Candida albicans [28] = assay: Growth inhibition of Candida albicans ATCC 90028 at 8 ug/ml incubated for 4 hrs at 35 degC by broth microdilution method relative to control; format: functional; details: ATCC 90028, 4 h, read-out: GI
Candida albicans [29] = assay: Growth inhibition of Candida albicans ATCC 90028 at 1 ug/ml incubated for 4 hrs at 35 degC by broth microdilution method relative to control; format: functional; details: ATCC 90028, 4 h, read-out: GI
CCRF-CEM [30] = assay: Antiproliferative activity against human CCRF-CEM cells assessed as cell viability at 25 uM after 72 hrs by MTT assay; format: functional; details: read-out: Activity; outline: as §1
Candida albicans [31] = assay: Fungicidal activity against Candida albicans ATCC 90028 assessed as drug level causing 3 fold reduction in bacterial count after 48 hrs at 35 degC; format: functional; details: ATCC 90028, 48 h
Candida albicans [32] = assay: Growth inhibition of Candida albicans ATCC 90028 at 0.0313 ug/ml incubated for 4 hrs at 35 degC by broth microdilution method relative to control; format: functional; details: ATCC 90028, 4 h, read-out: GI
Candida albicans [33] = assay: Antifungal activity against Candida albicans ATCC 90028 assessed as reduction in cell viability after 48 hrs in absence of ergosterol by XTT assay; format: functional; details: ATCC 90028, 48 h
Candida albicans [34] = assay: Antifungal activity against Candida albicans ATCC 90028 assessed as reduction in cell viability at 1022.5 to 0.06 uM after 48 hrs in presence of ergosterol by XTT assay; format: functional; details: ATCC 90028, 48 h
Candida albicans [35] = assay: Antifungal activity against Candida albicans ATCC 90028 assessed as reduction in cell viability at 0.1 uM after 48 hrs in presence of ergosterol by XTT assay; format: functional
Candida albicans [36] = assay: Growth inhibition of Candida albicans ATCC 90028 at 0.625 ug/ml incubated for 18 hrs at 35 degC by broth microdilution method relative to control; format: functional; details: ATCC 90028, 18 h, read-out: GI
Candida albicans [37] = assay: Antifungal activity against Candida albicans ATCC 90028 assessed as reduction in cell viability at 0.3 uM after 48 hrs in absence of ergosterol by XTT assay; format: functional
Candida albicans [38] = assay: Growth inhibition of Candida albicans ATCC 90028 at 0.625 ug/ml incubated for 48 hrs at 35 degC by broth microdilution method relative to control; format: functional; details: ATCC 90028, 48 h, read-out: GI
CCRF-CEM [39] = assay: Antiproliferative activity against human CCRF-CEM cells after 72 hrs by MTT assay; format: functional, cell-based
Outline: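 EC50 was derived from a repeat 72 h MTT assay in CCRF-CEM or MCF-7 cells. It is the concentration killing 50% of tumour cells compared with control cells incubated without inhibitor in 0.5% DMSO.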

SMILES | inhibition of growth at 0.0625 µg/mL (Candida albicans [2]) | viability at 100 µM (CCRF-CEM [3]) | viability at 100 µM (MCF7 [4]) | inhibition of growth at 0.25 µg/mL (Candida albicans [5]) | inhibition of growth at 2 µg/mL (Candida albicans [6]) | inhibition of growth at 1 µg/mL (Candida albicans [7]) | inhibition of growth at 16 µg/mL (Candida albicans [8]) | inhibition of growth at 0.5 µg/mL (Candida albicans [9]) | inhibition of growth at 0.25 µg/mL (Candida albicans [10]) | viability at 25 µM (MCF7 [11]) | inhibition of growth at 16 µg/mL (Candida albicans [12]) | inhibition of growth at 2 µg/mL (Candida albicans [13]) | Activity (Vero [14]) | IC50 (Vero [15]) | viability at 200 µM (CCRF-CEM [16]) | inhibition of growth at 0.0625 µg/mL (Candida albicans [17]) | viability at 50 µM (CCRF-CEM [18]) | log(activity) (Candida albicans [19]) | viability at 50 µM (MCF7 [20]) | inhibition of growth at 0.125 µg/mL (Candida albicans [21]) | other results
CC(Cn1cnc2c1c(=O)n(C)c(=O)n2C)OC(=O)N1c2ccccc2C=Cc2ccccc21 (centres undefined) | 99.9% | 23.9% | 82.5% | 99.2% | 99.8% | 100% | 100% | 99.7% | 100% | 93.4% | 100% | 99.4% | Non-Toxic | ≥ 280 µM | 23.4% | 99.3% | 39.3% | 8 | 98.8% | 99.7% | inhibition of growth at 0.0313 µg/mL (Candida albicans [1]): 99.8%; inhibition of growth at 8 µg/mL (Candida albicans [22]): 99.2%; inhibition of growth at 0.125 µg/mL (Candida albicans [23]): 100%; inhibition of growth at 4 µg/mL (Candida albicans [24]): 100%; inhibition of growth at 0.5 µg/mL (Candida albicans [25]): 99.2%; inhibition of growth at 8 µg/mL (Candida albicans [26]): 99.8%; viability at 200 µM (MCF7 [27]): 76.5%; inhibition of growth at 8 µg/mL (Candida albicans [28]): 99.2%; inhibition of growth at 1 µg/mL (Candida albicans [29]): 99.3%; viability at 25 µM (CCRF-CEM [30]): 52.4%; MFC (Candida albicans [31]): 35 µM (≈ 16 µg/mL); inhibition of growth at 0.0313 µg/mL (Candida albicans [32]): 99.1%
C[C@@H]1[C@H](O)[C@@H](C)/C=C/C=C/C=C/C=C/C=C/C=C/C=C/[C@H](O[C@@H]2O[C@H](C)[C@@H](O)[C@H](N)[C@@H]2O)C[C@@H]2O[C@](O)(C[C@@H](O)C[C@@H](O)[C@H](O)CC[C@@H](O)C[C@@H](O)CC(=O)O[C@H]1C)C[C@H](O)[C@H]2C(=O)O [AMPHOTERICIN B] | – | – | – | – | – | – | – | – | – | – | – | – | – | – | – | – | – | – | – | – | MIC (Candida albicans [33]): 0.3 µM (≈ 0.277 µg/mL); MIC (Candida albicans [34]): 0.1 µM; Activity (Candida albicans [35]): 78.5%; inhibition of growth at 0.625 µg/mL (Candida albicans [36]): 100%; Activity (Candida albicans [37]): 95.5%; inhibition of growth at 0.625 µg/mL (Candida albicans [38]): 100%
CC(Cn1cnc2c1c(=O)n(C)c(=O)n2C)OCc1cn(CCCn2cnc3c(Br)c(Br)c(Br)c(Br)c32)nn1 (centres undefined) | 99.7% | 0% | 2% | 99.6% | 100% | 100% | 99.9% | 99.6% | 100% | 74.5% | 100% | 99.2% | Non-Toxic | ≥ 280 µM | 0% | 99.3% | 0% | 8 | 29.7% | 99.6% | EC50 (CCRF-CEM [39]): 6.3 µM; inhibition of growth at 8 µg/mL (Candida albicans [22]): 99.2%; inhibition of growth at 0.125 µg/mL (Candida albicans [23]): 100%; inhibition of growth at 4 µg/mL (Candida albicans [24]): 99.9%; inhibition of growth at 0.5 µg/mL (Candida albicans [25]): 99%; inhibition of growth at 8 µg/mL (Candida albicans [26]): 99.9%; viability at 200 µM (MCF7 [27]): 4.1%; inhibition of growth at 8 µg/mL (Candida albicans [28]): 99%; inhibition of growth at 1 µg/mL (Candida albicans [29]): 99.2%; viability at 25 µM (CCRF-CEM [30]): 0%; MFC (Candida albicans [31]): 36 µM (≈ 28.6 µg/mL)

From ChEMBL document CHEMBL4229342, “Synthesis of novel proxyphylline derivatives with dual Anti-Candida albicans and anticancer activity” (Eur J Med Chem, 2018)
